Source: PubChem BioAssay (Broad Institute)
Cneo AK release: Cryptococcus neoformans lysis via adenylate kinase release. C. neoformans lysis, adenylate kinase release luminescence, 4 h; normalised: neutral wells 0, clomiphene wells 100. lysis activity, % at 15 µM. hit rate 0.2% among 360,000;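 active = mean lysis activity across replicates of at least 80%, whatever share of replicates individually reach that level; inactive = mean lysis activity below 80%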
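Assay system: Cryptococcus neoformans yeast cells / Dosing: single-point compound dose / Timing: 4 h at 37 °C static, read 1 h later / Measured by: luminescence of released adenylate kinase using an AK detection reagent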
DENV2 CPE rescue: protects cells from dengue virus 2 cytopathic effect. hit rate 1.7% among 350,000. AID 651640. DENV2-infected cells, cytopathic effect rescue, plate reader. CPE inhibition, % at 9.99 µM; in the data active = CPE inhibition above about 20%, passing the limit was not always enough; inconclusive = no clear call, values can overlap the other calls; tested in BHK-21 cells
rRNA inh HTS: inhibits bacterial ribosomal RNA function over humanized ribosomes | E. coli WT GFP vs humanized-ribosome RFP mutants, fluorescence, 24 h; hits give low values; DMSO median 0, no signal -100 | hit rate 1.6% among 350,000 | GFP signal change (wild-type ribosome), % (test concentration not listed);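 active = significant combined selectivity score with lowered wild-type GFP, culture density cut under 30%, mutant RFP and density less affected; inactive = any of these conditions unmet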
S100A4 MyoIIA: inhibitors of human S100A4 binding to myosin IIA peptide | P26447 | S100A4/TAMRA-MyoIIA peptide fluorescence polarization | inhibition, % at 10.7 µM | hit rate 0.14% among 360,000;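 active = mean inhibition of at least 70% across replicates, with every replicate also reaching that level; inconclusive = mean inhibition reaches 70% but some replicates fall short; inactive = mean inhibition below 70%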
Target sequence (P26447 whole entry, looked up): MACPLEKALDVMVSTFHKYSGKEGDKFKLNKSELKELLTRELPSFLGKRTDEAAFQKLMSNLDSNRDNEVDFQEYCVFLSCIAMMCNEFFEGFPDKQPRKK
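Material: S100A4 monomer (human). Medium: Calcium-containing HEPES buffer, pH 7.2. Probe or stimulus: labelled myosin peptide probe, 5 nM. Compound dosing: one concentration per compound. Timing: polarization read 5 min after assay mix addition, stable 5–60 min. Benchmarks: DMSO as neutral control, TFP as positive control.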
AF4-AF9 inh: inhibitors of human MLL-AF4/AF9 interaction; P42568; AlphaScreen, biotin-AF4 peptide binding to FLAG-AF9; inhibition, % at 10 µM; hit rate 0.47% among 350,000; AID 651704;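 active = every replicate reaching a set inhibition limit, whatever the replicate mean, cut at about 25% in these data; inconclusive = mean inhibition reaches that limit but some replicates miss it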
Target sequence (P42568 whole entry, looked up): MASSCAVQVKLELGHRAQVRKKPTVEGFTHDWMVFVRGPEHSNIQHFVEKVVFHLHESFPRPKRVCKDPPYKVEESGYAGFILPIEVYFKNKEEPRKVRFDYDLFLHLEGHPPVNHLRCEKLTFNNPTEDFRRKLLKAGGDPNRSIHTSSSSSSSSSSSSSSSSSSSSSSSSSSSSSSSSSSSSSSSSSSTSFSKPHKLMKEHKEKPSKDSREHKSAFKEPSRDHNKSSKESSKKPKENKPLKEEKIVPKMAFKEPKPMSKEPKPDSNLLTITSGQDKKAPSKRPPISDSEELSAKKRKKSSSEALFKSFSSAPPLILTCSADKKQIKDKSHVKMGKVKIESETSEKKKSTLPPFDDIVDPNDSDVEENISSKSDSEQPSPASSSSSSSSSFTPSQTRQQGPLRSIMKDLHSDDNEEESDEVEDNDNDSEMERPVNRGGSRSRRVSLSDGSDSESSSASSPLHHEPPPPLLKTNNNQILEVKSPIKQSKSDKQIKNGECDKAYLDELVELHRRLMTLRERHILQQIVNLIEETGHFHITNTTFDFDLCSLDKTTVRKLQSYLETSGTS
PfHsp90 set2: inhibits growth of yeast expressing Plasmodium falciparum Hsp90; AID 504621; inhibition, % at 9.4 µM; S. cerevisiae expressing PfHsp90, BacTiter-Glo ATP, 48 h; yeast lacking PDR1 and PDR3 efflux regulators; hit rate 0.32% among 310,000;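 active = every replicate shows inhibition above about 80%, whatever the replicate mean, limit read from the data; inconclusive = mean inhibition reaches the set limit but some replicate falls short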
Each line names hits and unclear results; the compound was inactive in the other large screens. Hits are enriched below; roughly 3.2% of the tested compounds scored in any of these assays.

COc1ccc(NS(=O)(=O)c2cc(NC(=O)c3ccc(=O)[nH]n3)ccc2N2CCOCC2)cc1	rRNA inh HTS -27 (no result: PfHsp90 set2)
C[C@@H]1CCCCO[C@@H](CN(C)Cc2ccc(Cl)c(Cl)c2)[C@@H](C)CN([C@@H](C)CO)C(=O)c2cc(NS(=O)(=O)c3ccccc3)ccc2O1	DENV2 CPE rescue 23 (no result: PfHsp90 set2)
CCOC(=O)c1ccc(N=c2sc(C(=O)OC)cc(=O)n2-c2ccc(C(=O)OCC)cc2)cc1	none
CC(C)NC(=O)N(C)C[C@H]1Oc2ccc(NS(=O)(=O)c3ccc(F)cc3)cc2C(=O)N([C@@H](C)CO)C[C@@H]1C	none (no result: Cneo AK release, S100A4 MyoIIA, PfHsp90 set2)
O=C(C[C@@H]1CC[C@H](NC(=O)Cc2cccnc2)[C@@H](CO)O1)Nc1ccccc1	DENV2 CPE rescue 44 (no result: Cneo AK release, PfHsp90 set2)
CCN1C[C@@H]2[C@@H]3C(=O)N(Cc4ccccc4)C(=O)[C@@H]3[C@](Cc3ccccc3)(C1=O)N2C(=O)c1ccc(Br)cc1	DENV2 CPE rescue 68
O=C(NCC[C@H]1CC[C@@H](NS(=O)(=O)c2ccccc2)[C@@H](CO)O1)c1ccc2c(c1)OCO2	none (no result: PfHsp90 set2)
CCC(=O)N1[C@@H]2c3cccc(=O)n3C[C@H]1[C@H](CO)[C@H]2C(=O)NC1CCCCC1	none (no result: PfHsp90 set2)
O=C(Cc1cccnc1)N[C@H]1CC[C@@H](CCn2cc(Cc3ccccc3)nn2)O[C@H]1CO	DENV2 CPE rescue 89 (no result: PfHsp90 set2)
CC(=O)Nc1cccc(OCCCNC(=O)c2ccc(C(C)(C)C)cc2)c1	DENV2 CPE rescue 31 (no result: PfHsp90 set2)
C[C@@H]1CCCCO[C@H](CN(C)Cc2ccc(C(=O)O)cc2)[C@H](C)CN([C@@H](C)CO)C(=O)c2cc(NC(=O)c3ccncc3)ccc2O1	DENV2 CPE rescue 32 (no result: PfHsp90 set2)
CCCCCCCCCCOC(=O)C[N+](C)(C)C/C=C(/C)Cl	none
COC(=O)C1=CN(C(C)c2ccccc2)C=C(C(=O)OC)C1c1cc(OC)c(OC)c(OC)c1 (configuration not stated)	rRNA inh HTS -22
COC(=O)c1[nH]c2ccccc2c1NC(=O)/C=C/c1ccc2c(c1)OCO2	DENV2 CPE rescue 38
CCc1ccc(S(=O)(=O)Nc2cc(SCC(=O)O)c(O)c3ccccc23)cc1	none (no result: Cneo AK release)
CCOc1ccc(/C=N/NC(=O)c2[nH]ncc2Br)c(O)c1	rRNA inh HTS -34 (no result: Cneo AK release)
CCC(=O)N1[C@@H]2c3ccc(-c4cncnc4)c(=O)n3C[C@H]1[C@H](CO)[C@H]2C(=O)N1CCc2ccccc2C1	none (no result: Cneo AK release, DENV2 CPE rescue, S100A4 MyoIIA, AF4-AF9 inh, PfHsp90 set2)
O=C(O)CSc1nc2ccccc2n1Cc1ccccc1	none
CC(C)CC(=O)Nc1ccc2nn(-c3ccccc3)nc2c1	none (no result: Cneo AK release, DENV2 CPE rescue, rRNA inh HTS, S100A4 MyoIIA, AF4-AF9 inh)
CCOC(=O)C1=C(C)N(CCCC(=O)O)C(=O)NC1c1ccc([N+](=O)[O-])cc1 (configuration not stated)	DENV2 CPE rescue 102
O=[N+]([O-])c1cc([N+](=O)[O-])c(Oc2cc(Cl)cc(Cl)c2)cc1NN1CCCCC1	DENV2 CPE rescue inconclusive
CC(C)NC(=O)Nc1cccc2c1O[C@@H](CN(C)C(=O)Nc1ccc(F)cc1)[C@@H](C)CN([C@H](C)CO)C2=O	DENV2 CPE rescue 22 (no result: PfHsp90 set2)
COc1ccc(NC(=O)Nc2ccc3c(c2)C(=O)N([C@H](C)CO)C[C@H](C)[C@H](CN(C)C(=O)Cc2ccccc2)OCCCC[C@@H](C)O3)cc1	none (no result: PfHsp90 set2)
COc1ccccc1CNC(=O)C[C@H]1C=C[C@@H](NC(=O)CN(C)C)[C@@H](CO)O1	none (no result: PfHsp90 set2)
Cc1ccc(C(=O)n2nnc3ccccc32)cc1[N+](=O)[O-]	Cneo AK release 91 (no result: DENV2 CPE rescue, rRNA inh HTS, S100A4 MyoIIA, AF4-AF9 inh)
CN1CCN(C(=S)c2cn(Cc3ccc(F)cc3)c3ccccc23)CC1	AF4-AF9 inh 31 (no result: Cneo AK release)
CN1CCN(C(=O)C[C@@H]2CC[C@@H]3[C@H](COC[C@H](O)CN3Cc3ccc4c(c3)OCO4)O2)CC1	none (no result: PfHsp90 set2)
Cc1ccc(S(=O)(=O)Nc2ccc3c(c2)CC(=O)N([C@H](C)CO)C[C@H](C)[C@@H](CN(C)C(=O)Nc2cccc4ccccc24)O3)cc1	DENV2 CPE rescue 96 (no result: PfHsp90 set2)
COc1ccc(NC(=O)c2ccc3[nH]c(C)c(C)c3c2)c(OC)c1	rRNA inh HTS -15
CC(C)CC#Cc1ccc([C@@H]2[C@@H](CO)N3CCCCN(S(=O)(=O)Cc4ccccc4)C[C@@H]23)cc1	DENV2 CPE rescue 22 (no result: PfHsp90 set2)
COc1cccc(OC)c1C(=O)Nc1ccc2c(c1)Cc1ccccc1-2	rRNA inh HTS -23 (no result: Cneo AK release)
C[C@H]1CN([C@@H](C)CO)C(=O)Cc2cc(NC(=O)Nc3ccc(F)cc3)ccc2O[C@H]1CN(C)Cc1ccc(-c2ccccc2)cc1	DENV2 CPE rescue 50 (no result: PfHsp90 set2)
CN(C)CC(=O)N1[C@@H]2c3cccc(=O)n3C[C@@H]2[C@@H](CO)[C@@H]1C(=O)NCc1ccccc1F	none (no result: Cneo AK release, PfHsp90 set2)
C[C@@H]1CN([C@H](C)CO)S(=O)(=O)c2ccc(C#CCN(C)C)cc2O[C@@H]1CN(C)CC1CC1	S100A4 MyoIIA 96 (no result: PfHsp90 set2)
CCCNC(=O)C[C@H]1CC[C@H]2[C@H](COc3ccc(NC(=O)NCC)cc3C(=O)N2C)O1	none (no result: PfHsp90 set2)
Cc1ccc(S(=O)(=O)Nc2cccc(-c3ccc(N4CCCCCC4)nn3)c2)cc1	rRNA inh HTS -22.6
CN(Cc1ccco1)C(=O)Cn1ncc2c([nH]c3ccccc32)c1=O	none
COc1ccc2c3c([nH]c2c1)[C@@H](CO)N(S(C)(=O)=O)CC31CCN(Cc2ccccc2)CC1	none (no result: Cneo AK release, DENV2 CPE rescue, S100A4 MyoIIA, AF4-AF9 inh, PfHsp90 set2)
O=C(NNC(=O)c1cnccn1)c1ccc(Cl)cc1	rRNA inh HTS -39 (no result: Cneo AK release, AF4-AF9 inh)
COc1cccc(OC)c1OCCCCc1c(C)n[nH]c1C	rRNA inh HTS -24 (no result: Cneo AK release, DENV2 CPE rescue)
COc1cccc(C=NNC(=S)NC2CC3CCC2C3)c1O (configuration not stated)	none (no result: Cneo AK release, rRNA inh HTS, PfHsp90 set2)
Cc1cccc(S(=O)(=O)N2CCCCN3[C@H](C2)[C@H](c2ccc(C#CC(C)C)cc2)[C@@H]3CO)c1	none (no result: PfHsp90 set2)
CC(=O)Oc1ccc(N2C(=O)C3C4C=CC(CO)(O4)C3C2=O)cc1 (configuration not stated)	none (no result: DENV2 CPE rescue, rRNA inh HTS, S100A4 MyoIIA, AF4-AF9 inh)
COc1cccc(-c2cc3nc4c(c(NCC(C)(C)CN(C)C)n3n2)CCCC4)c1	none (no result: Cneo AK release)
CCCCC[C@H]1CN(CCCC)C(=O)[C@@H]1CC(=O)NCc1ccc(OC)cc1	DENV2 CPE rescue inconclusive
COc1ccccc1N1CCN(C(=O)Cn2c(=O)oc3cc(S(=O)(=O)N4CCCC4)ccc32)CC1	DENV2 CPE rescue 33
CCC(C)n1ncn(-c2ccc(N3CCN(c4ccc(OCC5COC(Cn6cncn6)(c6ccc(Cl)cc6Cl)O5)cc4)CC3)cc2)c1=O (configuration not stated)	DENV2 CPE rescue inconclusive, PfHsp90 set2 92 (no result: rRNA inh HTS)
COc1ccc(NC(=O)N(C)C[C@H]2OCCCC[C@H](C)Oc3ccc(NS(=O)(=O)c4cn(C)cn4)cc3C(=O)N([C@@H](C)CO)C[C@@H]2C)cc1	none (no result: PfHsp90 set2)
COc1ccc(CCN2CC(C(=O)NCCc3cn[nH]c3)CCC2=O)cc1 (configuration not stated)	DENV2 CPE rescue 87.6
CC(C)OC(=O)N(C)C[C@H]1OCc2cn(nn2)CCCC(=O)N([C@@H](C)CO)C[C@@H]1C	none (no result: PfHsp90 set2)
COc1ccc(NC(=O)N(C)C[C@H]2Oc3ccc(NC(=O)Cc4cn(C)c5ccccc45)cc3C(=O)N([C@@H](C)CO)C[C@H]2C)cc1	none (no result: PfHsp90 set2)
